According to ChEMBL document CHEMBL4390675, “Dopamine D4 Receptor-Selective Compounds Reveal Structure-Activity Relationships that Engender Agonist Efficacy” (J Med Chem, 2019):
Active and inactive are the calls of the source. The rule behind the calls is not given here.

Legend:
[1] = molecular target: T1, D(4) dopamine receptor (Homo sapiens) (UniProt P21917); assay: Agonist activity at human D4 receptor expressed in CHOK1 cells assessed as induction of beta-arrestin recruitment measured after 90 mins by luminescence assay relative to control; format: cell-based
T1 sequence (whole entry): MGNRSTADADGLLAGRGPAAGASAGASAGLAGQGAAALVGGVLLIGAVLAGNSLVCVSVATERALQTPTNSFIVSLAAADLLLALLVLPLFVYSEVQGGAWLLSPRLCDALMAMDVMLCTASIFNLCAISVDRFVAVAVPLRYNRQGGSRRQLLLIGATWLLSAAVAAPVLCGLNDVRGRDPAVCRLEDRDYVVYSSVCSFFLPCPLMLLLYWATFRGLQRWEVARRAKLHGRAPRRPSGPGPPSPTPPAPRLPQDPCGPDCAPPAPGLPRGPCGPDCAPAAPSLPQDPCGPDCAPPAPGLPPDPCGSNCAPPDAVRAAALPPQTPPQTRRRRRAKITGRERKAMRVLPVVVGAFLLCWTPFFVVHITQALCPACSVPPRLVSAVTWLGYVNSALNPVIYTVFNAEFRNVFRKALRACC
Method in brief: (§1)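 PathHunter enzyme-complementation assay in CHO-K1 cells stably expressing human D2R long isoform, D3R or D4R, seeded overnight in Ham's F12/10% FBS. Compounds were diluted in PBS with 0.2 μM sodium metabisulfite and applied at multiple concentrations for 90 min at 37 °C. Detection reagent was added for 45–60 min at room temperature, then luminescence was read. Values are % of maximal dopamine response, from nonlinear regression of triplicate runs, mean ± SEM, n = 3–4.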

[2] = molecular target: D(1A) dopamine receptor (Homo sapiens) (UniProt P21728); assay: Antagonist activity at D1 receptor (unknown origin) stably expressed in CHOK1 cells assessed as inhibition of dopamine-induced beta-arrestin recruitment measured after 90 mins by luminescence assay; format: cell-based
[3] = molecular target: T1, D(4) dopamine receptor (Homo sapiens); assay: Agonist activity at human D4 receptor expressed in CHOK1 cells assessed as inhibition of forskolin-induced cAMP accumulation measured after 30 mins by Eu-cAMP tracer based TR-FRET assay relative to dopamine; format: functional, cell-based
Method in brief: (§2)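 LANCE Ultra TR-FRET cAMP assay in CHO-K1 cells stably expressing human D2R long isoform or D4R. Cells were plated in HBSS/5 mM HEPES/0.2 μM metabisulfite, then immediately given compound plus forskolin (10 μM final) for 30 min at room temperature. Eu-cAMP tracer and ULight-anti-cAMP were added for 2 h in the dark. Values are % of maximal dopamine signal, nonlinear regression of triplicate runs, n = 3–4.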

D(3) dopamine receptor [4] = molecular target: T2, D(3) dopamine receptor (Homo sapiens, UniProt P35462); assay: Agonist activity at human D3 receptor expressed in CHOK1 cells assessed as induction of beta-arrestin recruitment measured after 90 mins by luminescence assay relative to control; format: cell-based; method in brief: as §1
D(3) dopamine receptor [5] = molecular target: T2, D(3) dopamine receptor; assay: Displacement of [3H](R)-(+)-7-OH-DPAT from human D3 receptor expressed in HEK293 cell membranes measured after 90 mins by scintillation counting method
Method in brief: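 Fresh HEK293 hD3R membranes (40 μg/well) in 50 mM Tris, 10 mM MgCl2, 1 mM EDTA, pH 7.4 were incubated with 0.5 nM [3H]-(R)-(+)-7-OH-DPAT and half-log compound dilutions in 30% DMSO for 90 min at room temperature. Nonspecific binding was defined with 10 μM (+)-butaclamol. Samples were filtered on PEI-soaked GF/B filters and counted by scintillation.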

D(4) dopamine receptor [6] = molecular target: T3, D(4) dopamine receptor (Homo sapiens, UniProt P21917); assay: Antagonist activity at human D4 receptor expressed in CHOK1 cells assessed as inhibition of dopamine-induced beta-arrestin recruitment measured after 90 mins by luminescence assay; format: cell-based; conditions: read-out: IC50
T3 sequence (P21917 whole entry): T1 sequence (whole entry)

[7] = molecular target: T1, D(4) dopamine receptor (Homo sapiens); assay: Antagonist activity at human D4 receptor expressed in CHOK1 cells assessed as inhibition of dopamine-induced beta-arrestin recruitment measured after 90 mins by luminescence assay relative to control; format: cell-based; set-up: concentration or dose not given beside the values
D(3) dopamine receptor [8] = molecular target: T2, D(3) dopamine receptor; assay: Antagonist activity at human D3 receptor expressed in CHOK1 cells assessed as inhibition of dopamine-induced beta-arrestin recruitment measured after 90 mins by luminescence assay relative to control; format: cell-based
Method in brief: (§3)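 Antagonist-mode PathHunter β-arrestin assay in CHO-K1 cells stably expressing human D2R long isoform or D3R, seeded overnight. Compound dilutions in PBS with 0.2 μM metabisulfite were co-incubated with an EC80 dopamine concentration for 90 min at 37 °C. Detection reagent was added for 45–60 min at room temperature, then luminescence was read. Values are % of dopamine EC80 response, from nonlinear regression of triplicate runs, n = 3–4.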

D(3) dopamine receptor [9] = molecular target: T2, D(3) dopamine receptor; assay: Agonist activity at human D3 receptor expressed in CHOK1 cells assessed as induction of beta-arrestin recruitment measured after 90 mins by luminescence assay; format: cell-based; conditions: read-out: EC50; method in brief: as §1
D(2) dopamine receptor [10] = molecular target: T4, D(2) dopamine receptor (Homo sapiens, UniProt P14416); assay: Agonist activity at human D2L receptor expressed in CHOK1 cells assessed as inhibition of forskolin-induced cAMP accumulation measured after 30 mins by Eu-cAMP tracer based TR-FRET assay relative to dopamine; format: cell-based; conditions: 0.5 h
[11] = molecular target: D(1B) dopamine receptor (Homo sapiens) (UniProt P21918); assay: Antagonist activity at D5 receptor (unknown origin) stably expressed in CHOK1 cells assessed as inhibition of dopamine-induced beta-arrestin recruitment measured after 90 mins by luminescence assay; format: cell-based
D(4) dopamine receptor [12] = molecular target: T3, D(4) dopamine receptor; assay: Agonist activity at human D4 receptor expressed in CHOK1 cells assessed as inhibition of forskolin-induced cAMP accumulation measured after 30 mins by Eu-cAMP tracer based TR-FRET assay; format: functional, cell-based; conditions: read-out: EC50; method in brief: as §2
[13] = molecular target: D(1A) dopamine receptor (Homo sapiens) (UniProt P21728); assay: Agonist activity at D1 receptor (unknown origin) stably expressed in CHOK1 cells assessed as induction of beta-arrestin recruitment measured after 90 mins by luminescence assay; format: cell-based
D(4) dopamine receptor [14] = molecular target: T3, D(4) dopamine receptor; assay: Displacement of [3H](R)-(+)-7-OH-DPAT from human D4.4 receptor expressed in HEK293 cell membranes measured after 90 mins by scintillation counting method
Method in brief: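 HEK293 cells stably expressing human D4.4R; membranes used fresh in 50 mM Tris, 10 mM MgCl2, 1 mM EDTA, pH 7.4. 60 μg protein/well with 3 nM [3H]-(R)-(+)-7-OH-DPAT (final), half-log dilutions in 30% DMSO, in triplicate. 90 min at room temperature, then GF/B filtration. Nonspecific binding with 10 μM (+)-butaclamol.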

D(2) dopamine receptor [15] = molecular target: T4, D(2) dopamine receptor; assay: Agonist activity at human D2L receptor expressed in CHOK1 cells assessed as induction of beta-arrestin recruitment measured after 90 mins by luminescence assay relative to control; format: cell-based
Method in brief: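 PathHunter enzyme-complementation assay in CHO-K1 cells stably expressing human D2R long isoform, seeded 2625 cells/well and incubated overnight. Compounds diluted in PBS with 0.2 μM sodium metabisulfite, tested at multiple concentrations, 90 min at 37 °C. Detection reagent then 45–60 min at room temperature, luminescence read. Normalized to maximal dopamine response. Nonlinear regression of triplicate runs, n = 3–4.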

D(3) dopamine receptor [16] = molecular target: T2, D(3) dopamine receptor; assay: Displacement of [3H]N-methylspiperone from human D3 receptor expressed in HEK293 cell membranes measured after 60 mins by scintillation counting method
Method in brief: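 HEK293 cells stably expressing human D3R; membranes in EBSS buffer pH 7.4, stored at −80 °C. 20 μg protein/well with 0.4 nM [3H]N-methylspiperone (final), half-log dilutions in 30% DMSO, in triplicate. 60 min at room temperature, then GF/B filtration. Nonspecific binding with 10 μM (+)-butaclamol.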

D(4) dopamine receptor [17] = molecular target: T3, D(4) dopamine receptor; assay: Agonist activity at human D4 receptor expressed in CHOK1 cells assessed as induction of beta-arrestin recruitment measured after 90 mins by luminescence assay; format: cell-based; conditions: read-out: EC50; method in brief: as §1
[18] = molecular target: T1, D(4) dopamine receptor (Homo sapiens); assay: Antagonist activity at human D4 receptor expressed in CHOK1 cells assessed as suppression of dopamine-induced inhibition of forskolin-stimulated cAMP accumulation measured after 30 mins by Eu-cAMP tracer based TR-FRET assay relative to dopamine; format: functional, cell-based; set-up: concentration or dose not given beside the values
D(4) dopamine receptor [19] = molecular target: T3, D(4) dopamine receptor; assay: Displacement of [3H]N-methylspiperone from human D4.4 receptor expressed in HEK293 cell membranes measured after 60 mins by scintillation counting method
Method in brief: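 Frozen HEK293 membranes stably expressing human D4.4R (30 μg/well) in EBSS-bicarbonate buffer, pH 7.4, were incubated with 0.4 nM [3H]N-methylspiperone and half-log compound dilutions (30% DMSO vehicle) for 60 min at room temperature. Nonspecific binding was defined by 10 μM (+)-butaclamol. Samples were filtered on GF/B filters and counted by scintillation.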

D(3) dopamine receptor [20] = molecular target: T2, D(3) dopamine receptor; assay: Antagonist activity at human D3 receptor expressed in CHOK1 cells assessed as inhibition of dopamine-induced beta-arrestin recruitment measured after 90 mins by luminescence assay; format: cell-based; conditions: read-out: IC50; method in brief: as §3
[21] = molecular target: D(1B) dopamine receptor (Homo sapiens) (UniProt P21918); assay: Agonist activity at D5 receptor (unknown origin) stably expressed in CHOK1 cells assessed as induction of beta-arrestin recruitment measured after 90 mins by luminescence assay; format: cell-based
D(4) dopamine receptor [22] = molecular target: T3, D(4) dopamine receptor; assay: Antagonist activity at human D4 receptor expressed in CHOK1 cells assessed as suppression of dopamine-induced inhibition of forskolin-stimulated cAMP accumulation measured after 30 mins by Eu-cAMP tracer based TR-FRET assay; format: functional, cell-based
D(2) dopamine receptor [23] = molecular target: T4, D(2) dopamine receptor; assay: Antagonist activity at human D2L receptor expressed in CHOK1 cells assessed as suppression of dopamine-induced inhibition of forskolin-stimulated cAMP accumulation measured after 30 mins by Eu-cAMP tracer based TR-FRET assay relative to dopamine; format: cell-based; conditions: 0.5 h

T4 sequence (P14416 whole entry): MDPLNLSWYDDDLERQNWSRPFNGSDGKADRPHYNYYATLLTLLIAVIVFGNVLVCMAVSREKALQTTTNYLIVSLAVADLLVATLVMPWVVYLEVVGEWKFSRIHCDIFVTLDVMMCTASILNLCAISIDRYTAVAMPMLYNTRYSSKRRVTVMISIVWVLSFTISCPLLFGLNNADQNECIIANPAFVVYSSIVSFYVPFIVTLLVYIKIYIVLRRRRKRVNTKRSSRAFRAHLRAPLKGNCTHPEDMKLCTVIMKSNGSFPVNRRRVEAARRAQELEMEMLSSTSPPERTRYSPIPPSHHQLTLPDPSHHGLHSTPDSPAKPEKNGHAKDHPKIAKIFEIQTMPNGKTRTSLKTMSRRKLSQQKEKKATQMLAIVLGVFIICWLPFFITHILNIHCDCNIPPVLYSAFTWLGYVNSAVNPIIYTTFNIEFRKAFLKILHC
Sequence of D(1A) dopamine receptor (Homo sapiens) (P21728 whole entry): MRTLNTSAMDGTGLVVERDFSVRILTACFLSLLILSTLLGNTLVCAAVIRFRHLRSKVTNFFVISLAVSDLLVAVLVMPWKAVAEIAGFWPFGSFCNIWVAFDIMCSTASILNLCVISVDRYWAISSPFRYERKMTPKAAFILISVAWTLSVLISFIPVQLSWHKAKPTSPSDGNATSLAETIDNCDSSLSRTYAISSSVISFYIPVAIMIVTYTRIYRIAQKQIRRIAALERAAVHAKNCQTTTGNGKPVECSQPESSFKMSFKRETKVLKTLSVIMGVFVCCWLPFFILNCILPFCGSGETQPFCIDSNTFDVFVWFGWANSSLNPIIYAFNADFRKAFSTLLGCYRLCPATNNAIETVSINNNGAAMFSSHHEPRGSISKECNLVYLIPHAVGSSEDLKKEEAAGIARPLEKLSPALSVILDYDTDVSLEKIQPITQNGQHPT
Sequence of D(1B) dopamine receptor (Homo sapiens) (P21918 whole entry): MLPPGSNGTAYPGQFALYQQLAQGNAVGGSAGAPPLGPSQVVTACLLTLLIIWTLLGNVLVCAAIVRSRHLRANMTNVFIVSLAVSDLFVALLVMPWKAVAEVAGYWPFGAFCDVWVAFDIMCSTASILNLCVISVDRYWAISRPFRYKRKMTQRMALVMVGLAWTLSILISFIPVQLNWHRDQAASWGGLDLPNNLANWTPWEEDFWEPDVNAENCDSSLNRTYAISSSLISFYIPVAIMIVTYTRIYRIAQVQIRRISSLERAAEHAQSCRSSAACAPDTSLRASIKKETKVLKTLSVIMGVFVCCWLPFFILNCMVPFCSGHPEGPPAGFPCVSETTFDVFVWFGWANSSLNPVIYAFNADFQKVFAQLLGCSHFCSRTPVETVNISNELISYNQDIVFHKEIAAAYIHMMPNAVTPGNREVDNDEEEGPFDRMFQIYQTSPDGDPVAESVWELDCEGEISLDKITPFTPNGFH
T2 sequence (P35462 whole entry): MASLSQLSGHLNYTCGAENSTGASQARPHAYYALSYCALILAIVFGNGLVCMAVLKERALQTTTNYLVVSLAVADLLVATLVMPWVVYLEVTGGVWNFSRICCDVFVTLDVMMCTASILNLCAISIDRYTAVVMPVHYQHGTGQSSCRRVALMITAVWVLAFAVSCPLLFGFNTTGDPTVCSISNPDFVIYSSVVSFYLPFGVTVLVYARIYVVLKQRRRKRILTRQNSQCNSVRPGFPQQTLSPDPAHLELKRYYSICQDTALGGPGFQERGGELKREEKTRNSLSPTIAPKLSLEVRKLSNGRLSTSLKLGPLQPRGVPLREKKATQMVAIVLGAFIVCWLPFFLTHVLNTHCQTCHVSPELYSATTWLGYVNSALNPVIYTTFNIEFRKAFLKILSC

Cc1cccc(NC(=O)CN2CCN(c3ccccn3)CC2)c1
Emax [1]: 30.7% | inhibition [2]: inactive | Emax [3]: 64.2% | Emax (D(3) dopamine receptor [4]): 49.4% | Ki (D(3) dopamine receptor [5]): 6480 nM | IC50 (D(4) dopamine receptor [6]): 313 nM | inhibition [7]: 78.9% | inhibition (D(3) dopamine receptor [8]): inactive | EC50 (D(3) dopamine receptor [9]): 6350 nM | Emax (D(2) dopamine receptor [10]): 19% | inhibition [11]: inactive | EC50 (D(4) dopamine receptor [12]): 3.6 nM | Activity [13]: inactive | Ki (D(4) dopamine receptor [14]): 1.89 nM | Emax (D(2) dopamine receptor [15]): 23.9% | Ki (D(3) dopamine receptor [16]): > 10000 nM | EC50 (D(4) dopamine receptor [17]): 394 nM | inhibition [18]: 43.2% | Ki (D(4) dopamine receptor [19]): 212 nM | IC50 (D(3) dopamine receptor [20]): > 100000 nM | Activity [21]: inactive | IC50 (D(4) dopamine receptor [22]): 82.7 nM

Cc1cccc(NC(=O)CN2CCN(c3ncccn3)CC2)c1
Emax [1]: 24.7% | inhibition [2]: inactive | Emax [3]: 64.6% | Emax (D(3) dopamine receptor [4]): 58.4% | Ki (D(3) dopamine receptor [5]): 5990 nM | IC50 (D(4) dopamine receptor [6]): 197 nM | inhibition [7]: 80.6% | inhibition (D(3) dopamine receptor [8]): inactive | EC50 (D(3) dopamine receptor [9]): 5580 nM | Emax (D(2) dopamine receptor [10]): 54.4% | inhibition [11]: inactive | EC50 (D(4) dopamine receptor [12]): 3.4 nM | Activity [13]: inactive | Ki (D(4) dopamine receptor [14]): 5.66 nM | Emax (D(2) dopamine receptor [15]): 39.6% | Ki (D(3) dopamine receptor [16]): > 10000 nM | EC50 (D(4) dopamine receptor [17]): 278 nM | inhibition [18]: 45% | Ki (D(4) dopamine receptor [19]): 318 nM | IC50 (D(3) dopamine receptor [20]): > 100000 nM | Activity [21]: inactive | IC50 (D(4) dopamine receptor [22]): 463 nM

CCc1cccc(NC(=O)CN2CCN(c3ccccn3)CC2)c1
Emax [1]: 26.2% | inhibition (INH) (D(2) dopamine receptor [23]): 88% | Emax [3]: 58% | Emax (D(3) dopamine receptor [4]): 44.7% | IC50 (D(4) dopamine receptor [6]): 370 nM | inhibition [7]: 59.7% | inhibition (D(3) dopamine receptor [8]): 100% | Emax (D(2) dopamine receptor [10]): 18.8% | EC50 (D(4) dopamine receptor [12]): 28.7 nM | Ki (D(4) dopamine receptor [14]): 2.23 nM | Emax (D(2) dopamine receptor [15]): 18.7% | EC50 (D(4) dopamine receptor [17]): 133 nM | inhibition [18]: 58.4% | Ki (D(4) dopamine receptor [19]): 67.9 nM | IC50 (D(4) dopamine receptor [22]): 1310 nM
